Assay [1] relates to Mycolicibacterium smegmatis. As to the kind of experiment: Antimycobacterial activity against Mycobacterium smegmatis mc2 155 after 48 hrs by microdilution resazurin assay. It counts as functional. The conditions noted are these: str. MC2 155, 48 h. A digest of the protocol: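 M. smegmatis mc²155 inoculum grown in Dubos medium with 10% ADC. Twofold serial drug dilutions (from 500 to 0.9) in Dubos medium, from 50 mg/mL DMSO stocks. DMSO and isoniazid controls. Sealed plates at 37 °C for 48 h, then 0.01% resazurin added for another 24 h at 37 °C. MIC is the lowest concentration preventing the blue-to-pink change.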
In general terms: Dilution methods test growth across graded concentrations, often in twofold steps.

Assay [2] has as its system Mycobacterium tuberculosis. Nature of the assay: Antimycobacterial activity against Mycobacterium tuberculosis H37Rv after 6 days by microdilution resazurin assay. It counts as functional. The conditions noted are these: 144 h. A digest of the protocol: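 Inoculum of virulent M. tuberculosis H37Rv grown in Dubos broth plus 10% ADC. Compounds from 50 mg/mL DMSO stocks, serially diluted twofold in Dubos medium (500 down to 0.9), with DMSO and isoniazid controls. Incubated 6 days at 37 °C, then 0.01% resazurin for 24 h more. MIC read as the lowest concentration without the blue-to-pink shift.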

≈ marks a conversion by molar mass, not a printed value.

Regarding `CC1(C)CCc2c(ccc3oc(-c4ccccn4)cc23)O1`, the values for the MIC95 in assay [1] and in assay [2] were 25 µg/mL (≈ 89.5 µM) and 10 µg/mL (≈ 35.8 µM), respectively.
The corresponding values for `CC1(C)CCc2c(ccc3oc4ccccc4c23)O1` are 10 µg/mL (≈ 39.6 µM) and 10 µg/mL (≈ 39.6 µM).
For `NNC(=O)c1ccncc1` [ISONIAZID], the figures for the MIC95 in assay [1] and in assay [2] were 12 µg/mL (≈ 87.5 µM) and 0.1 µg/mL (≈ 0.729 µM), respectively.
In the same order, the values of `CC1(C)C=Cc2c(ccc3oc(-c4ccc(Br)nc4)cc23)O1` are greater than 50 µg/mL and greater than 10 µg/mL.
For the molecule `CC1(C)C=Cc2c(ccc3oc(-c4cccc(Br)n4)cc23)O1`, the values for the MIC95 in assay [1] and in assay [2] were greater than 50 µg/mL and greater than 10 µg/mL, respectively.
With `CN(C)CCCNc1cccc(-c2cc3c4c(ccc3o2)OC(C)(C)C=C4)n1`, the MIC95 stood at 12.5 µg/mL (≈ 33.1 µM) in assay [1] and 10 µg/mL (≈ 26.5 µM) in assay [2].
The corresponding values for `CC1(C)C=Cc2c(ccc3oc4c(c23)CCCC4)O1` are greater than 500 µg/mL and 120 µg/mL (≈ 472 µM).
Regarding `C#CC(C)(C)Oc1ccc2oc(-c3ccncc3)cc2c1`, the MIC95 turned out to be 25 µg/mL (≈ 90.1 µM) in assay [1] and 16 µg/mL (≈ 57.7 µM) in assay [2].
In the same order, the values of `CN(C)CCCNc1ccc(-c2cc3c4c(ccc3o2)OC(C)(C)C=C4)cn1` are 12.5 µg/mL (≈ 33.1 µM) and 10 µg/mL (≈ 26.5 µM).
The corresponding values for `O=Cc1c(O)ccc2c1C1CCCOC1O2` (centres undefined) are greater than 125 µg/mL and 125 µg/mL (≈ 568 µM).
With `Oc1ccc2oc(-c3ccncc3)cc2c1`, the MIC95 in assay [1] was greater than 50 µg/mL; in assay [2], greater than 10 µg/mL.
In the same order, the values of `CC1(C)C=Cc2c(ccc3oc4ccccc4c23)O1` are 10 µg/mL (≈ 40 µM) and 10 µg/mL (≈ 40 µM).
In the case of `Cc1c(-c2ccncc2)oc2ccc3c(c12)C=CC(C)(C)O3`, the figures for the MIC95 in assay [1] and in assay [2] were 6.2 µg/mL (≈ 21.3 µM) and 3 µg/mL (≈ 10.3 µM), respectively.
As to `CC1(C)C=Cc2c(ccc3oc(-c4ccncc4)cc23)O1`, the MIC95 stood at 3 µg/mL (≈ 10.8 µM) in assay [1] and 2.5 µg/mL (≈ 9.01 µM) in assay [2].
In the same order, the values of `Cc1cc2c3c(ccc2o1)OC(C)(C)C=C3` are greater than 500 µg/mL and greater than 500 µg/mL.
In the same order, the values of `CC(=O)OCCCc1coc2ccc3c(c12)C=CC(C)(C)O3` are greater than 500 µg/mL and greater than 500 µg/mL.
The corresponding values for `CC1(C)C=Cc2c(ccc3c2C2CCCOC2O3)O1` (centres undefined) are 125 µg/mL (≈ 484 µM) and 250 µg/mL (≈ 968 µM).
On to `Cc1c(-c2ccncc2)oc2ccc(O)cc12`, for which the MIC95 in assay [1] was greater than 50 µg/mL; in assay [2], greater than 10 µg/mL.
The corresponding values for `CC1(C)CCc2c(ccc3oc(-c4cccnc4)cc23)O1` are 6.2 µg/mL (≈ 22.2 µM) and 10 µg/mL (≈ 35.8 µM).
In the same order, the values of `Oc1ccc2oc(-c3ccccc3)cc2c1` are 8 µg/mL (≈ 38.1 µM) and 125 µg/mL (≈ 595 µM).
Consider `CC1(C)C=Cc2c(ccc3occ(CCCO)c23)O1`, for which the values for the MIC95 in assay [1] and in assay [2] were 62 µg/mL (≈ 240 µM) and 125 µg/mL (≈ 484 µM), respectively.
Regarding `CC1(C)C=Cc2c(ccc3oc(-c4ccccc4)cc23)O1`, the values for the MIC95 in assay [1] and in assay [2] were greater than 500 µg/mL and 32 µg/mL (≈ 116 µM), respectively.

These data come from ChEMBL document CHEMBL1140071, “A new synthetic access to furo[3,2-f]chromene analogues of an antimycobacterial” (2008).
